This is an account of results in ChEMBL document CHEMBL4706750, “Design and Catalyzed Activation of Mycophenolic Acid Prodrugs” (ACS Med Chem Lett, 2021).

The source made the active and inactive calls. The calls are words filed in the database; no cut-off is given here.

For data set [1], the target named is Inosine-5'-monophosphate dehydrogenase 2 (Homo sapiens) (UniProt P12268). Nature of the data set: Inhibition of IMPDH2 (unknown origin) assessed by conversion of NAD+ to NADH preincubated for 30 mins followed by addition of inosine-5'- monophosphate substrate and NAD at 10 uM measured by plate reader method. The procedure, abridged:
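IMPDH2 enzyme exposed to test compounds, then stimulated with inosine-5′-monophosphate and NAD+. NADH formation followed by absorbance at 340 nm. Single test concentration of 10 μM.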

A short description of data set [2]: Toxicity in human hepatocytes assessed by dehydrogenase activity measured after 48 hrs by CCK-8 assay. The format is cell-based, Hepatocyte. In short, it runs like this:
(§1)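 Cells cultured with compound for 48 h, then dehydrogenase activity read by colorimetric CCK-8 assay. EC50 derived from the concentration series. Cells were primary human hepatocytes or the MIN6 pancreatic β-cell line, as the line states.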
For orientation: Tetrazolium assays rely on reduction of a dye to a coloured formazan, in cell work by metabolically active cells.

Data set [3] in a line: Stability of compound in PBS at pH 7.4 and 37 degree C measured by HPLC method. The following applies: buffer. It is filed as physicochemical. In short, it runs like this:
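Compound incubated at 37 °C in PBS (pH 7.4, 5% DMSO) with no catalyst. Remaining compound followed over time.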

Data set [4] is described as follows: Prodrug conversion in PBS buffer assessed as mycophenolic acid formation in presence of nitroreductase and NADH. The format is ADME. In short, it runs like this: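 Prodrug incubated at 37 °C in PBS (pH 7.4, 5% DMSO) with nitroreductase conjugated to 30 μm amino-terminated polystyrene beads by reductive amination, plus NADH. Release of mycophenolic acid followed over time.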

A short description of data set [5]: Toxicity in mouse MIN6 cells assessed by dehydrogenase activity measured after 48 hrs by CCK-8 assay. It is filed as cell-based. The procedure, abridged: as §1

In general, EC50 refers to the concentration giving half of the maximal effect. The low end stands for a more potent agent, the high end for a less potent agent.

Inosine-5'-monophosphate dehydrogenase 2 (Homo sapiens), sequence (P12268 2-514 limits assumed): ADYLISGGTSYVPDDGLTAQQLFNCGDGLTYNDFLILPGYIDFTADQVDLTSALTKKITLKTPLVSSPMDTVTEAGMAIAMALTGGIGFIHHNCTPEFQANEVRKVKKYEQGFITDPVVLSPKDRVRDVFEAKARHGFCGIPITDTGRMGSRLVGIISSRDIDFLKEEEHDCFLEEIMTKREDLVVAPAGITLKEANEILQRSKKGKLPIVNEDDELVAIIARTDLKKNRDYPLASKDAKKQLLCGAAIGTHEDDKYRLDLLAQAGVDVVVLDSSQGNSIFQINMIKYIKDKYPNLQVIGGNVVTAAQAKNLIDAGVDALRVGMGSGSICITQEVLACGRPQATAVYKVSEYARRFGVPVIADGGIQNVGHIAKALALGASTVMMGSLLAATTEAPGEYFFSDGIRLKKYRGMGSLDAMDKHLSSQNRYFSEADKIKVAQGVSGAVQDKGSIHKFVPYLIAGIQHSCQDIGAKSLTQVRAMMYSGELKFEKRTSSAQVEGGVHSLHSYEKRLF

As for `C#CCOc1c(C/C=C(\C)CCC(=O)O)c(OC)c(C)c2c1C(=O)OC2`, in data set [1], the inhibition result is “inactive”. Further, the EC50 at 48 h in data set [2] turned out to be 20.1 µM. Further, in data set [3], the Stabilty result is “Stable”.

For `C#CCOC(=O)CC/C(C)=C/Cc1c(OC)c(C)c2c(c1OCC#C)C(=O)OC2`, in data set [1], the inhibition result is “inactive”. A half-maximal response in data set [2] (EC50 at 48 h) required 6.7 µM.

Consider `COc1c(C)c2c(c(OCc3ccc([N+](=O)[O-])cc3)c1C/C=C(\C)CCC(=O)OCc1ccc([N+](=O)[O-])cc1)C(=O)OC2`, for which, in data set [1], the inhibition entry is “inactive”. Besides, in data set [2], a half-maximal effect (EC50 at 48 h) was put at 8.3 µM.

As for `COc1c(C)c2c(c(OCc3ccc([N+](=O)[O-])cc3)c1C/C=C(\C)CCC(=O)O)C(=O)OC2`, in data set [1], the inhibition result was “inactive”. The Drug metabolism result in data set [4] is given as “Metabolite_Detected”. The EC50 at 48 h in data set [5] is 24 µM; in data set [2], 14.4 µM. For the same compound, the Stabilty result in data set [3] is given as “Stable”.

For `COc1c(C)c2c(c(O)c1C/C=C(\C)CCC(=O)O)C(=O)OC2` [MYCOPHENOLIC ACID], the inhibition result in data set [1] is “Active”. The figures for the 50% effective concentration (EC50) at 48 h in data set [5] and in data set [2] were 0.6 µM and 5.9 µM, respectively.
